Data: article PMC5346068 (ACS infectious diseases, 2017)
In brackets after ≈: the same amount, converted by molar mass. Entries after “also recorded” stand apart in the source; their conditions may differ.

Legend:
[1] = tested on: T. brucei; test: T. brucei in vitro growth inhibition; assay type: cell-based; conditions: Trypanosoma brucei, read-out: T. brucei EC50
[2] = MRC5-SV2 human lung cell toxicity; assay type: cell-based; conditions: MRC5-SV2 human lung cells
[3] = Aqueous solubility; assay type: physicochemical
[4] = Human plasma protein binding; assay type: in vitro ADME
[5] = Human liver microsome clearance; assay type: in vitro ADME; conditions: liver microsomes
[6] = Rat hepatocyte clearance; assay type: in vitro ADME; conditions: rat hepatocytes
[7] = logD 7.4; assay type: physicochemical; conditions: pH 7.4
[8] = Mouse plasma and brain pharmacokinetics; assay type: in vivo, female BALB/c mice; conditions: female, BALB/c, brain, ip, 10 mg/kg
Summary of the method: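 Female BALB/c mice received a single intraperitoneal 10 mg/kg dose of test compound. Drug levels were measured in plasma and brain, and the brain-to-plasma ratio and brain concentration were taken at the 24 h time point.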

[9] = tested on: T. b. brucei (GVR 35 strain); test: Murine CNS infection model; assay type: in vivo, mouse; conditions: tail blood; for mice with no detectable parasitemia, day 28: 1 at 20 mg/kg/day days 21-25, Berenil single 40 mg/kg day 21
Summary of the method: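 Mice were infected on day 0 with T. b. brucei GVR 35, in two groups of 5, and checked for parasitemia on day 14. The control group got a single 40 mg/kg Berenil dose on day 21, then vehicle (DMSO in PBS) on days 22–25. The treated group got test compound at 20 mg/kg/day on days 21–25 and again on days 28–32. Tail blood was examined on days 14, 28, 35, 39 and 43.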

[10] = biological target: T1, T. brucei MetRS (Trypanosoma brucei brucei, UniProt Q38C91); test: T. brucei MetRS inhibition assay; assay type: biochemical
T1 sequence (Q38C91 1-773): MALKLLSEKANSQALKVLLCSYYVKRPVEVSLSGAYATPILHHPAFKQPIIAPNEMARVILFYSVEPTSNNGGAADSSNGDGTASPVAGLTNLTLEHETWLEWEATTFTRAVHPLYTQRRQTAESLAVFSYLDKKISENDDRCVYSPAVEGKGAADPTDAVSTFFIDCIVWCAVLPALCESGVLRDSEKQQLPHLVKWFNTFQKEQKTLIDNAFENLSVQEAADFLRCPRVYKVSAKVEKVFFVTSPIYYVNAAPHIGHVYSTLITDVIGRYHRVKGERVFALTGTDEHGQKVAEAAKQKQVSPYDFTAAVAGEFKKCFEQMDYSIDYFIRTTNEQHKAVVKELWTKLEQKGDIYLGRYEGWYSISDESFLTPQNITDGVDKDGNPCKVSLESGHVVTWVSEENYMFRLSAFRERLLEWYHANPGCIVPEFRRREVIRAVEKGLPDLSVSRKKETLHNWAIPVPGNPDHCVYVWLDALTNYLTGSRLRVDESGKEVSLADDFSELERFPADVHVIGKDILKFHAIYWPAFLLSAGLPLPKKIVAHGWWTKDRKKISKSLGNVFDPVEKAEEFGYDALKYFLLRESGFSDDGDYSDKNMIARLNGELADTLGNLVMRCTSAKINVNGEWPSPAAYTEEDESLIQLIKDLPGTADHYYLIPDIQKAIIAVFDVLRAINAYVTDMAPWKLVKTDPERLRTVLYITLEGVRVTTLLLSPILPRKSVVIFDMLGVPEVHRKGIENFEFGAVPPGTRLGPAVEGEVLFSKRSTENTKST

[11] = tested on: wild-type T. brucei; test: Wild-type T. brucei growth inhibition assay; assay type: cell-based; conditions: Trypanosoma brucei, read-out: WT EC50
[12] = tested on: 1433-resistant T. brucei; test: microbe, parasite or virus in culture; assay type: cell-based, Trypanosoma brucei; conditions: for EC50: Trypanosoma brucei, read-out: 1433 resistant EC50; for 1433 resistant EC50 / WT EC50: fold shift resistant vs wild-type
[13] = tested on: T. brucei rhodesiense; conditions: T. brucei rhodesiense mouse model of HAT; cited from earlier work

## OCCn1c(CNCCCNc2nc3ccccc3[nH]2)cc2c(Cl)cc(Cl)cc21 [Compound 1, 2-(2-(((3-((1H–Benzo[d]imidazol-2-yl)amino)propyl)amino)methyl)-4,6-dichloro-1H–indol-1-yl)ethan-1-ol]
[1]
  EC50: 0.96 nM
[2]
  EC50: 12000 nM
[3]
  solubility: 6.33 µM (≈ 2.74 µg/mL)
[4]
  fraction unbound: < 0.001
[5]
  microsomal CLint: 24 µL/min/mg
[6]
  Rat Hepatocyte Clint: 24.9 µL/min/10^6
[7]
  logD: 4
[8]
  concentration at 24 h: 31.6 ng/g
[9]
  mice with no detectable parasitemia, day 28: 3/5
  parasitemia, day 39: full relapse of parasites in the blood
[10]
  IC50: < 25 nM
[11]
  EC50: 0.13 ± 0.01 nM
[12]
  EC50: 14 ± 1 nM
  1433 resistant EC50 / WT EC50: 108
[13]
  efficacy in bloodstream infection mouse model: cured a bloodstream infection

## N=C(N)c1ccc(OCCCCCOc2ccc(C(=N)N)cc2)cc1 [Pentamidine, reference compound]
[10]; up to 10 µM
  T. brucei MetRS inhibition: no T. brucei MetRS inhibition; also recorded: does not inhibit T. brucei MetRS
[11]
  EC50: 1.5 ± 0.2 nM
[12]
  EC50: 1.1 ± 0.1 nM
  1433 resistant EC50 / WT EC50: 0.73

## CC(=O)NCC(=O)O.CC(=O)NCC(=O)O.N=C(N)c1ccc(N=NNc2ccc(C(=N)N)cc2)cc1 [Berenil]
[9]
  mice with no detectable parasitemia, day 28: no detectable levels of parasitemia
  parasitemia, day 39: no detectable levels of parasitemia
[9]; day 43, group of 5 mice
  mice showing a relapse, day 43: 2
